Laboratory results published in ChEMBL document CHEMBL3813637, “Synthesis and Antiproliferative and Metabolic Evaluations of Novel Securinine Derivatives” (ACS Med Chem Lett, 2016).

Tested on: not listed separately
Test: Antiproliferative activity against human HCT116 cells assessed as reduction in cell viability at 20 uM after 72 hrs by ATPlite assay
Assay type: functional
Conditions: HCT-116, 72 h, read-out: GI
Procedure, shortened: (§1)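 HCT-116 human colon cancer cells exposed to compound for 72 h at 20, 10 or 1 μM. Growth inhibition is expressed as percentage relative to nontreated cells.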

Compound | inhibition of growth at 20 µM
O=C1C=C2C(C#CCO)=C[C@@H]3C[C@@]2(O1)[C@H]1CCCCN31 | 98.9%
CCCCCC#CC1=C[C@@H]2C[C@@]3(OC(=O)C=C13)[C@H]1CCCCN21 | 97.5%
O=C1C=C2C(c3ccccc3)=C[C@@H]3C[C@@]2(O1)[C@H]1CCCCN31 | 24.1%
O=C1C=C2C(c3ccc(Br)cc3)=C[C@@H]3C[C@@]2(O1)[C@H]1CCCCN31 | 60.1%
CC(C)(C)c1ccc(C2=C[C@@H]3C[C@@]4(OC(=O)C=C24)[C@H]2CCCCN32)cc1 | 30.6%
Cc1ccc(C2=C[C@@H]3C[C@@]4(OC(=O)C=C24)[C@H]2CCCCN32)cc1 | 30%
O=C1C=C2C(C#Cc3cccnc3)=C[C@@H]3C[C@@]2(O1)[C@H]1CCCCN31 | 100%
CC(C)(C)C#CC1=C[C@@H]2C[C@@]3(OC(=O)C=C13)[C@H]1CCCCN21 | 100%
CCN(CC)c1ccc(C#CC2=C[C@@H]3C[C@@]4(OC(=O)C=C24)[C@H]2CCCCN32)cc1 | 100%
O=C1C=C2C(C#Cc3ccccc3C(F)(F)F)=C[C@@H]3C[C@@]2(O1)[C@H]1CCCCN31 | 100%
O=C1C=C2C(C#CC3CCCCC3)=C[C@@H]3C[C@@]2(O1)[C@H]1CCCCN31 | 100%
O=C1C=C2C(C#Cc3ccc(N4CCCCC4)cc3)=C[C@@H]3C[C@@]2(O1)[C@H]1CCCCN31 | 100%
O=C1C=C2C(C#CC3C=CCCC3)=C[C@@H]3C[C@@]2(O1)[C@H]1CCCCN31 (some centres undefined) | 97.3%
CCCCC#CC1=C[C@@H]2C[C@@]3(OC(=O)C=C13)[C@H]1CCCCN21 | 99.5%
O=C1C=C2C(c3ccc(-c4ccccc4)cc3)=C[C@@H]3C[C@@]2(O1)[C@H]1CCCCN31 | 82.8%
O=C1C=C2C(c3ccc(F)cc3)=C[C@@H]3C[C@@]2(O1)[C@H]1CCCCN31 | 24%
COc1cccc2c1C(=O)c1c(O)c3c(c(O)c1C2=O)C[C@@](O)(C(=O)CO)C[C@@H]3O[C@H]1C[C@H](N)[C@H](O)[C@H](C)O1 [DOXORUBICIN] | 95.6%

Tested on: not listed separately
Test: Antiproliferative activity against human HCT116 cells assessed as reduction in cell viability at 10 uM after 72 hrs by ATPlite assay
Assay type: functional
Conditions: HCT-116, 72 h, read-out: GI
Procedure, shortened: as §1

Compound | inhibition of growth at 10 µM
O=C1C=C2C(C#CCO)=C[C@@H]3C[C@@]2(O1)[C@H]1CCCCN31 | 94.9%
CCCCCC#CC1=C[C@@H]2C[C@@]3(OC(=O)C=C13)[C@H]1CCCCN21 | 96.6%
O=C1C=C2C(c3ccccc3)=C[C@@H]3C[C@@]2(O1)[C@H]1CCCCN31 | 9.2%
O=C1C=C2C(c3ccc(Br)cc3)=C[C@@H]3C[C@@]2(O1)[C@H]1CCCCN31 | 23%
CC(C)(C)c1ccc(C2=C[C@@H]3C[C@@]4(OC(=O)C=C24)[C@H]2CCCCN32)cc1 | 9.7%
Cc1ccc(C2=C[C@@H]3C[C@@]4(OC(=O)C=C24)[C@H]2CCCCN32)cc1 | 11.7%
O=C1C=C2C(C#Cc3cccnc3)=C[C@@H]3C[C@@]2(O1)[C@H]1CCCCN31 | 100%
CC(C)(C)C#CC1=C[C@@H]2C[C@@]3(OC(=O)C=C13)[C@H]1CCCCN21 | 98.8%
CCN(CC)c1ccc(C#CC2=C[C@@H]3C[C@@]4(OC(=O)C=C24)[C@H]2CCCCN32)cc1 | 100%
O=C1C=C2C(C#Cc3ccccc3C(F)(F)F)=C[C@@H]3C[C@@]2(O1)[C@H]1CCCCN31 | 99.9%
O=C1C=C2C(C#CC3CCCCC3)=C[C@@H]3C[C@@]2(O1)[C@H]1CCCCN31 | 99.8%
O=C1C=C2C(C#Cc3ccc(N4CCCCC4)cc3)=C[C@@H]3C[C@@]2(O1)[C@H]1CCCCN31 | 100%
O=C1C=C2C(C#CC3C=CCCC3)=C[C@@H]3C[C@@]2(O1)[C@H]1CCCCN31 (some centres undefined) | 98.1%
CCCCC#CC1=C[C@@H]2C[C@@]3(OC(=O)C=C13)[C@H]1CCCCN21 | 98.1%
O=C1C=C2C(c3ccc(-c4ccccc4)cc3)=C[C@@H]3C[C@@]2(O1)[C@H]1CCCCN31 | 52.6%
O=C1C=C2C(c3ccc(F)cc3)=C[C@@H]3C[C@@]2(O1)[C@H]1CCCCN31 | 9.9%
COc1cccc2c1C(=O)c1c(O)c3c(c(O)c1C2=O)C[C@@](O)(C(=O)CO)C[C@@H]3O[C@H]1C[C@H](N)[C@H](O)[C@H](C)O1 [DOXORUBICIN] | 94.3%

Tested on: not listed separately
Test: Antiproliferative activity against human HCT116 cells assessed as reduction in cell viability at 1 uM after 72 hrs by ATPlite assay
Assay type: functional
Conditions: HCT-116, 72 h, read-out: GI
Procedure, shortened: as §1

Compound | inhibition of growth at 1 µM
O=C1C=C2C(C#CCO)=C[C@@H]3C[C@@]2(O1)[C@H]1CCCCN31 | 5%
CCCCCC#CC1=C[C@@H]2C[C@@]3(OC(=O)C=C13)[C@H]1CCCCN21 | 10.2%
O=C1C=C2C(c3ccccc3)=C[C@@H]3C[C@@]2(O1)[C@H]1CCCCN31 | -3.8%
O=C1C=C2C(c3ccc(Br)cc3)=C[C@@H]3C[C@@]2(O1)[C@H]1CCCCN31 | -5.2%
CC(C)(C)c1ccc(C2=C[C@@H]3C[C@@]4(OC(=O)C=C24)[C@H]2CCCCN32)cc1 | 0.9%
Cc1ccc(C2=C[C@@H]3C[C@@]4(OC(=O)C=C24)[C@H]2CCCCN32)cc1 | 0.3%
O=C1C=C2C(C#Cc3cccnc3)=C[C@@H]3C[C@@]2(O1)[C@H]1CCCCN31 | 96.4%
CC(C)(C)C#CC1=C[C@@H]2C[C@@]3(OC(=O)C=C13)[C@H]1CCCCN21 | 25.2%
CCN(CC)c1ccc(C#CC2=C[C@@H]3C[C@@]4(OC(=O)C=C24)[C@H]2CCCCN32)cc1 | 98.2%
O=C1C=C2C(C#Cc3ccccc3C(F)(F)F)=C[C@@H]3C[C@@]2(O1)[C@H]1CCCCN31 | 55.8%
O=C1C=C2C(C#CC3CCCCC3)=C[C@@H]3C[C@@]2(O1)[C@H]1CCCCN31 | 49.3%
O=C1C=C2C(C#Cc3ccc(N4CCCCC4)cc3)=C[C@@H]3C[C@@]2(O1)[C@H]1CCCCN31 | 98%
O=C1C=C2C(C#CC3C=CCCC3)=C[C@@H]3C[C@@]2(O1)[C@H]1CCCCN31 (some centres undefined) | 3.3%
CCCCC#CC1=C[C@@H]2C[C@@]3(OC(=O)C=C13)[C@H]1CCCCN21 | 7.6%
O=C1C=C2C(c3ccc(-c4ccccc4)cc3)=C[C@@H]3C[C@@]2(O1)[C@H]1CCCCN31 | 5.4%
O=C1C=C2C(c3ccc(F)cc3)=C[C@@H]3C[C@@]2(O1)[C@H]1CCCCN31 | 2.1%
COc1cccc2c1C(=O)c1c(O)c3c(c(O)c1C2=O)C[C@@](O)(C(=O)CO)C[C@@H]3O[C@H]1C[C@H](N)[C@H](O)[C@H](C)O1 [DOXORUBICIN] | 99.6%

Tested on: A-375
Test: Antiproliferative activity against human A375 cells assessed as reduction in cell viability after 72 hrs by ATPlite assay
Assay type: functional, cell-based
Conditions: A-375, 72 h
Procedure, shortened: (§2)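 IC50 determined in human cancer cell lines (HCT-116, A-375 melanoma, HL-60, A-549). Camptothecin and etoposide served as reference compounds.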

Compound | IC50
O=C1C=C2C(C#Cc3cccnc3)=C[C@@H]3C[C@@]2(O1)[C@H]1CCCCN31 | 0.95 µM

Tested on: A549
Test: Antiproliferative activity against human A549 cells assessed as reduction in cell viability after 72 hrs by ATPlite assay
Assay type: functional, cell-based
Conditions: A549, 72 h
Procedure, shortened: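 IC50 values were determined on a panel of four human cancer lines (HCT-116, A-549, HL-60, A-375), with camptothecin and etoposide as reference compounds.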

Compound | IC50
O=C1C=C2C(C#Cc3cccnc3)=C[C@@H]3C[C@@]2(O1)[C@H]1CCCCN31 | 4.4 µM

Tested on: not listed separately
Test: Antiproliferative activity against human HL60 cells assessed as reduction in cell viability after 72 hrs by ATPlite assay
Assay type: functional, cell-based
Conditions: HL-60, 72 h
Procedure, shortened: as §2

Compound | IC50
O=C1C=C2C(C#Cc3cccnc3)=C[C@@H]3C[C@@]2(O1)[C@H]1CCCCN31 | > 10 µM
